Results on 1 compound are retold here after BindingDB's records for PubMed 35349261 (Hospital Regional Universitario, 2022).

The target in this assay is T1, Glucagon-like peptide 1 receptor (Rattus norvegicus, UniProt P32301).
T1 sequence (P32301 whole entry): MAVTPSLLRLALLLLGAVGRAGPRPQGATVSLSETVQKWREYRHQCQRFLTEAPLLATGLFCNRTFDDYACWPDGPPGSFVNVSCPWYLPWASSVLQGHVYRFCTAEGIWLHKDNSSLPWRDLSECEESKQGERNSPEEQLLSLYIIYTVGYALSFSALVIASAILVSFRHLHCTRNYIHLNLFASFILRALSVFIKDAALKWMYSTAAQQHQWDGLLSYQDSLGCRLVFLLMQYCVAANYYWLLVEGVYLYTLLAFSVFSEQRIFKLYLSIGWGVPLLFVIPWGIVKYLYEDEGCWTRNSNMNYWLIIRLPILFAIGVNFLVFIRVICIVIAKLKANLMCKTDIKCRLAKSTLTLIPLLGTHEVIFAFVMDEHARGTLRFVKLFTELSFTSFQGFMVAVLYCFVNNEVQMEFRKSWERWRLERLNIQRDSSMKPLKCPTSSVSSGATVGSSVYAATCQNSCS
In words: Positive allosteric modulator activity at GLP-1R in rat INS1 beta-cells assessed potentiation of GLP-1(7-36)NH2 induced insulin secretion at 0.1 nM incubated for 30 mins in presence of exendin(9-39)NH2 by ELISA. An outline of the steps:
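Rat INS-1E cells in RPMI 1640 with 10% fetal calf serum at 37 °C, 7.5% CO2. Cells were detached, washed and plated at 100,000 cells/well, then held in glucose-free medium for 1.5 h. […] Insulin in the medium was read by ELISA; data are triplicate.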

The structures appear in SMILES notation.

Usually IC50 stands for the point on the concentration scale where inhibition reaches its midpoint. On to `FC(F)(F)c1ccc(-c2noc(CN3CCCC(CN4CCOCC4)C3)n2)cc1` (stereo unspecified), for which the IC50 came to 6.3 nM.
